This is a sample that favours compounds with a hit; in the whole collection about 3% have one here.
ROMK mod: ROMK potassium channel modulators, primary screen, cell-based, thallium flux, MLSMR library; ATP-sensitive inward rectifier potassium channel 1 (Homo sapiens), P48048; Tet-inducible ROMK, thallium flux fluorescence; actives lie on both sides; B-score at 10 µM; 130,000 compounds, 2% hits;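 active = signal ratio slope over the read window, or its plate-corrected B-score, at least 3 SD from the plate mean, either direction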;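 note: B-score of the F/F0 ratio slope over 7 to 12 s after thallium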
KCC2 mod: KCC2 cotransporter modulators, thallium flux, primary screen, cell-based, HEK293 KCC2, FluoZin-2 fluorescence, MLSMR; Solute carrier family 12 member 5 (Homo sapiens), Q9H2X9; KCC2 cells, thallium flux FluoZin-2 fluorescence; B-score of Tl+ flux slope (higher = more flux/activation; lower = inhibition) at 10 µM; 190,000 compounds, 2.2% hits;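 active = thallium flux slope and its plate-corrected score both differing from the plate sample mean at a set confidence after two filtering rounds, in either direction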;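 note: slope of fluorescence scaled to starting intensity during 10 to 20 s after thallium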
PKD1 kinase inh: inhibitors of human PKD1 kinase, biochemical, fluorescence polarization. Serine/threonine-protein kinase D1 (Homo sapiens), Q15139. PKD1 kinase fluorescence polarization assay. inhibition, % (no concentration beside the values). 200,000 compounds, 0.056% hits. AID 797, 2007; in the data active = inhibition above about 50%
Target sequence (Q15139 whole entry, looked up): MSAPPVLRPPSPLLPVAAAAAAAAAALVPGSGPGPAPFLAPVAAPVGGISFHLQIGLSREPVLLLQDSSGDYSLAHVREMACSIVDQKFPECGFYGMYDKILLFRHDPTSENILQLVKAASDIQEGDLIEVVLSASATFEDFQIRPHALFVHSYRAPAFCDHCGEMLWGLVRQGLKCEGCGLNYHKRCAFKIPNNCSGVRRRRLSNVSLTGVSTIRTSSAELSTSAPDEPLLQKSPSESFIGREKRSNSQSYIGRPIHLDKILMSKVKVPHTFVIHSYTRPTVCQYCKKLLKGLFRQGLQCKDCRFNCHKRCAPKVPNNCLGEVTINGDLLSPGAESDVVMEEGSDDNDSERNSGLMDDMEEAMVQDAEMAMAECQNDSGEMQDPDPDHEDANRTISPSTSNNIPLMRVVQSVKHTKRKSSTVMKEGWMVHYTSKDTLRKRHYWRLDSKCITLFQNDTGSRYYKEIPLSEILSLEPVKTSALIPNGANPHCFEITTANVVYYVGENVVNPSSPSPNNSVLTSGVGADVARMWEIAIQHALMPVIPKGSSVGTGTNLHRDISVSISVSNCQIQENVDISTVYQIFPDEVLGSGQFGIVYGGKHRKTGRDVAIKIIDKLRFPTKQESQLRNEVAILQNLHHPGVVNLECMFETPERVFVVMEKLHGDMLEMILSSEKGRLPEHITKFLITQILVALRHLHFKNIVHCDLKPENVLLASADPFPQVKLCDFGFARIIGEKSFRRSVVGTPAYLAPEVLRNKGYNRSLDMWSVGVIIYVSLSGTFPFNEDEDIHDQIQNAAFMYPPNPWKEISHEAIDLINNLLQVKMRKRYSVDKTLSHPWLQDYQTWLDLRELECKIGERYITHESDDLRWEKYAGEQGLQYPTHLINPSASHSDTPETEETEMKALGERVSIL
Rad51 HR inh: human RAD51 strand exchange inhibitors, primary screen, biochemical, fluorescence. DNA repair protein RAD51 homolog 1 (Homo sapiens), Q06609. AID 1385, 2008. inhibition, % at 10 µM. hRad51 DNA strand exchange, fluorescence dequenching. 200,000 compounds, 0.085% hits;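 active = inhibition above 40% at the single screening dose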;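 note: 0% = DMSO control wells and 100% = blanks with heterologous ssDNA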
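Assay system: Human Rad51 nucleoprotein filaments preassembled on unlabelled ssDNA | Reagent: Donor/quencher-labelled 47-bp dsDNA substrate | Doses: One concentration, 10 µM final | Times: 37 °C 15-min filament assembly, 30-min compound preincubation, 15-min exchange | Technique: Fluorescein emission 520 nm, excitation 485 nm | Benchmarks: Plate control and blank wells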
KCC2 secondary: KCC2 modulators in sodium-free buffer, confirmation, cell-based, HEK293 KCC2, thallium flux, secondary assay; shares compounds with KCC2 mod; FluoZin2 fluorescence; active compounds read high; normalised thallium flux (F/F0 slope) at 10 µM; 3,700 compounds, 15% hits;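 active = thallium flux slope above the same plate's solvent-only control mean plus 3 SD; inconclusive = the two replicate wells disagree; inactive = no significant difference from solvent-only control wells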
KCC2 bumet counter: thallium flux persisting under bumetanide in KCC2 cells, confirmation, counter-screen for KCC2 modulator project, cell-based, HEK293 KCC2, FluoZin2, secondary assay 3 | AID 1714, 2009 | shares compounds with KCC2 mod | 3,700 compounds, 49% hits | HEK293-KCC2 + bumetanide/ouabain; active compounds read high | normalized thallium flux at 10 µM;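 active = thallium entry rate above the same plate's blocked-transporter control wells by more than 3 SD; inconclusive = the two repeat wells disagree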;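 note: raw slope of fluorescence over initial fluorescence between 10 and 20 s after thallium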
KCC2 secondary2: KCC2 modulators without ouabain present, confirmation, cell-based, HEK293 KCC2, thallium flux, FluoZin2, secondary assay 2; normalized thallium flux at 10 µM; 3,700 compounds, 23% hits; thallium flux FluoZin2 fluorescence; actives lie on both sides; F/F0 rise rate, 10–20 s post-thallium; shares compounds with KCC2 mod;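 active = thallium flux slope more than 3 SD above or below the plate's solvent-only control mean, mostly below; inconclusive = the two repeat wells disagreed; inactive = no significant shift from solvent-only controls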;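 note: raw slope with 0.1% DMSO as baseline and bumetanide as block control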
HEK counter1: thallium flux modulation in parental HEK cells, confirmation, counter-screen for KCC2 modulator project, cell-based, counterscreen 1. shares compounds with KCC2 mod. HEK293 parental cells, thallium flux FluoZin2, ouabain; baseline-ratio fluorescence slope, 10–20 s after thallium. thallium flux rate (normalised fluorescence) at 10 µM. 3,700 compounds, 46% hits. AID 1716, 2009;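 active = thallium flux rate significantly above the same plate's solvent-only control wells, beyond their mean plus 3 SD; inconclusive = the two replicate wells gave conflicting results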
KCC2 ouabain: KCC2 inhibitors and activators, ouabain retest, confirmation, HEK-KCC2 cells | shares compounds with KCC2 mod | HEK293-KCC2, thallium flux FluoZin2 fluorescence; bidirectional: low = inhibitor, high = activator | raw Tl+ flux slope (below DMSO = inhibition, above = activation) at 10 µM | 3,700 compounds, 48% hits | AID 1717, 2009;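 active = thallium flux slope beyond 3 SD from same-plate DMSO control mean in most replicates, usually higher, sometimes lower; inconclusive = repeat tests gave conflicting results; inactive = no significant difference from controls in most replicates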;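 note: slope of initial-normalized fluorescence between seconds 10 and 20 after thallium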
HEK293 Tl flux2: native HEK Tl+ uptake effects, second counter-screen – HEK cells, counterscreen 2, counter-screen for KCC2 modulator project, confirmation; 3,700 compounds, 33% hits; HEK293 parental, thallium flux FluoZin-2 fluorescence slope; thallium flux slope at 10 µM; shares compounds with KCC2 mod;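 active = thallium flux slope above the same plate's solvent-control mean plus 3 SD in both duplicate wells; inconclusive = duplicate wells that disagreed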;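 note: run without ouabain in cells lacking the KCC2 cotransporter; slope of fluorescence scaled to its starting value between 10 and 20 s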
Active calls of the source: *; u = inconclusive; x = not tested or not shown.

SMILES	ROMK mod	KCC2 mod	PKD1 kinase inh	Rad51 HR inh	KCC2 secondary	KCC2 bumet counter	KCC2 secondary2	HEK counter1	KCC2 ouabain	HEK293 Tl flux2
C/C(=N/NC(=O)c1ccc2c(c1)OCO2)c1ccc(Br)s1	0.513	6.32*	-1.3	-46.6	0.01	0.0152*	0.0343	u	u	u
O=C(NCc1cccnc1)c1nn2cccnc2c1Cl	-0.0821	0.918	-9.2	x	x	x	x	x	x	x
CCN1CCN(C(=S)Nc2cc(S(=O)(=O)N(CC)CC)ccc2C)CC1	x	0.591	1.0	0.7	x	x	x	x	x	x
Cc1cc(C)c(C#N)c(N2CCN(Cc3ccc4c(c3)OCO4)CC2)n1	-0.893	x	-8.5	-6.3	x	x	x	x	x	x
c1ccc(C2Oc3ccccc3C3CC(c4cccs4)=NN32)cc1 (stereo not drawn)	x	9.34*	4.9	-9.6	0.0101	0.0458*	0.0373	0.0598*	0.0546*	0.0197*
Cn1cc(CCNC(=O)CC2C(=O)NCCN2CC(c2ccccc2)c2ccccc2)cn1 (stereo not drawn)	x	0.505	x	-1.5	x	x	x	x	x	x
CCOc1cc(/C=C(\C#N)C(=O)NCc2cccnc2)ccc1O	-1.77	-1.87	-4.0	-10.1	x	x	x	x	x	x
N#CC(C#N)=C(Nc1ccc(F)cc1)SCc1cccc(Br)c1	-1.77	-3.69*	-1.4	23.2	0.00654	u	u	0.00963*	0.0146*	0.0106
Cc1cccc(NC(=S)NNC(=O)COc2ccc(Cl)cc2Cl)c1	x	6.47*	0.9	6.6	0.01	0.16*	0.0349	0.0284*	0.0532*	0.013*
O=C(CC1(O)C(=O)Nc2ccccc21)c1ccccc1O (stereo not drawn)	x	0.727	7.3	-7.7	x	x	x	x	x	x
COCCNC(=O)CN(c1cc(C(F)(F)F)ccc1Cl)S(C)(=O)=O	x	-4.01*	9.4	-0.6	0.00846	u	0.028	u	0.0185	0.0107
CC(C)(CO)NCc1cccc(OCc2ccc(Cl)cc2)c1	-0.818	0.85	-12.4	x	x	x	x	x	x	x
Cc1cccc(C(=O)NNC(=O)c2cccc(C)c2)c1	0.0358	-2.42	-6.3	x	x	x	x	x	x	x
O=C(NCCCc1ccccc1)c1cc([N+](=O)[O-])ccc1Cl	0.513	-7.5*	-4.3	x	u	0.00449	0.0204*	u	0.0123*	0.00984
Cc1ccc(S(=O)(=O)C2(C(=O)N3CCN(c4cc(C)ccc4C)CC3)CC2)cc1	-0.471	-1.25	-7.1	2.3	x	x	x	x	x	x
CCOC(=O)c1[nH]c2ccc(OC)cc2c1NC(=O)NC(C)C	x	-0.00733	-4.6	5.0	x	x	x	x	x	x
O=C(Nc1ccc(C(=O)N2CCOCC2)cc1)Nc1cccc2ccccc12	-0.609	-0.0634	7.0	-6.9	x	x	x	x	x	x
COc1cccc(C(C(=O)NC2CCCC2)N(C(=O)c2ccco2)c2ccc(-n3cnnn3)c(C)c2)c1OC (stereo not drawn)	-0.328	-0.0163	0.2	x	x	x	x	x	x	x
CCC(=O)N(CCC(Cc1ccccc1)c1ccco1)Cc1ccco1 (stereo not drawn)	-3.17	-3.85*	-5.7	-10.0	0.0066	0.00264*	0.0288	0.00459*	0.0132*	0.00689*
Cc1ccc(/C=N/n2c(-c3ccco3)n[nH]c2=S)cc1	x	15.4*	x	5.9	0.00696	0.0279*	0.0327	0.0187*	0.0312*	0.0171*
O=c1cc(CN2CCc3ccccc32)c2ccc(O)cc2o1	-0.0888	x	0.3	17.8	0.00893	0.00617	0.0381	0.00351	0.0176*	0.0101
CCc1cc(C(=O)O)c(NC(=O)C(c2ccccc2)c2ccccc2)s1	1.04	-4.33*	-7.7	3.6	0.00827	0.00546*	0.0278	0.00694	0.0163	0.00909
COC(=O)C(C)N(C(=O)c1cccc(Cl)c1)c1c(C)cccc1C (stereo not drawn)	0.585	-0.664	-13.4	-5.9	x	x	x	x	x	x
Cc1ccccc1C(=O)NC(=S)Nc1ccccc1N1CCCC1	-0.108	11.3*	-2.0	33.2	0.00676	0.0248*	0.0314	0.0263*	0.0296*	0.0152*
O=C(NNC1=Nc2ccccc2SC1)c1ccc(Cl)cc1	-2.41	5.55*	x	10.2	0.0176	0.0112*	0.0311	0.00967*	0.0183	u
SMILES	ROMK mod	KCC2 mod	PKD1 kinase inh	Rad51 HR inh	KCC2 secondary	KCC2 bumet counter	KCC2 secondary2	HEK counter1	KCC2 ouabain	HEK293 Tl flux2
CCCCCCCCC(=O)NNC(=O)c1c(O)c2ccccc2n(CC)c1=O	-0.0758	9.47*	-1.3	-24.1	0.00558	0.0219*	0.0355	0.0187*	0.0299*	0.0195*
O=C(CCCCn1c(=O)c2ccccc2n(Cc2ccccc2F)c1=O)NC1CCN(Cc2ccccc2)CC1	0.066	-0.00557	-8.0	-0.1	x	x	x	x	x	x
O=C(COC(=O)c1ccc2ccccc2n1)NCc1ccccc1	0.522	-0.509	1.4	-6.0	x	x	x	x	x	x
O=C(CN1CCCC1)Nc1ccccc1Sc1ccc(Cl)cc1	-0.835	-1.51	-2.5	0.5	x	x	x	x	x	x
O=C(NC(=S)NCc1cccnc1)c1cc2ccccc2o1	-0.715	41.5*	0.2	1.2	0.0302*	0.0881*	0.0493*	0.0488*	0.0534*	0.0481*
COc1nc(OCCNC(C)=O)nc(N(C)C)n1	x	-0.0313	-5.6	-0.6	0.00869	0.00613	0.0295	0.00639	0.0215	0.00926
C/C(=N\NC(=O)c1ccncc1)c1cc2ccccc2o1	0.474	10.9*	6.7	3.9	u	0.0243*	0.0335	0.0277*	0.0323*	u
OCc1ccccc1CNCc1ccccc1	-0.433	x	7.5	-4.2	0.00974	0.00506	0.0347	0.00792	0.0194	0.0106
C/C(=N\NC(=O)CNc1cccc(C(F)(F)F)c1)c1cccc(Br)c1	x	5.45*	-2.4	-8.2	0.0101	0.00637	0.0345	0.00741	0.0221	0.0107
COc1ccc(OC)c(C(C)NC(=O)Nc2cccc(C(C)=O)c2)c1 (stereo not drawn)	-0.0403	0.0582	3.9	x	x	x	x	x	x	x
CN(C)c1ccc(/C=C/c2ccncc2)cc1	x	x	-4.4	-3.4	0.0032*	-0.004*	0.0212*	0.00313*	0.00583*	u
O=C(NCc1cccs1)C1CC(c2ccccc2O)=NO1 (stereo not drawn)	x	0.155	-4.1	x	x	x	x	x	x	x
CCOC(=O)N1CCN(S(=O)(=O)c2cc([N+](=O)[O-])c(C)cc2C)CC1	x	0.418	-10.0	-16.0	x	x	x	x	x	x

Screening results from PubChem BioAssay.
